Experimental data from different studies.
Compare with care: the assays were run in different laboratories.
Target: 5'-AMP-activated protein kinase catalytic subunit alpha-1 (PRKAA1, Homo sapiens, UniProt Q13131)

Compound | observed | mode | method | cells | concentration | quantity | value
Cc1ccc(C(=O)Nc2ccc(CN3CCN(C)CC3)c(C(F)(F)F)c2)cc1C#Cc1cnc2cccnn12 | enzyme activity | – | – | – | 23.5 nM | remaining activity | 73%
Nc1ncnc2occ(-c3ccc(NC(=O)Nc4cc(C(F)(F)F)ccc4F)cc3)c12 | cell-free assay | – | – | – | 20 µM | remaining signal | 5.3%
Nc1cnc(N2CCc3cc(S(=O)(=O)Nc4c(F)cc(Cl)cc4F)cc(N4CCCC4=O)c32)nc1 | cell-free assay | – | competition with immobilised ligand | – | 1 µM | remaining binding | 100%
CN1CC(Oc2cnc(C#N)cc2-c2ccn3nc(NC(=O)C4CC4)cc3c2)C1 | enzyme activity | inhibitor | – | – | 1 µM | inhibition | 5%
CCc1ccccc1C(=O)Nc1n[nH]c2c(C)c(F)c(C3C(C#N)=C(C)N(C)C(C)=C3C#N)cc12 | cell-free assay | – | competition with immobilised ligand | – | 1 µM | remaining binding | 7.5%
FC(F)(F)Oc1cccc(-c2cnc3ccc(-c4ccncc4)nn23)c1 | enzyme activity | inhibitor | radiometric | – | 1 µM | activity vs control | 81%
CCN1CCN(Cc2ccc(NC(=O)c3ccc(C)c(Oc4ccnc5[nH]ccc45)c3)cc2C(F)(F)F)CC1 | target engagement in cells | inhibitor | chemoproteomics | Huh-7 | 1 µM | inhibition | -32.8%
CCCCNc1ncc2c(-c3ccc(F)cc3)nn(C[C@H]3CC[C@H](N)CC3)c2n1 | target engagement in cells | inhibitor | chemoproteomics | – | 20 mM | inhibition | 22.8%
Cc1ncc([N+](=O)[O-])n1C(=NO)c1ccccc1C(F)(F)F | enzyme activity | inhibitor | – | – | 10 µM | inhibition | 7.33%
C=CC(=O)Nc1cc(Nc2nccc(Nc3cc(Cl)c(F)cc3C(C)(C)O)n2)c(OC)cc1N1CC[C@@H](N(C)C)C1 | enzyme activity | inhibitor | – | – | 1 µM | inhibition | -6%
CC(C)(C)c1nc2c(s1)c1nc(N)ncc1c1ccc(NS(=O)(=O)c3c(F)cccc3F)c(F)c12 | enzyme activity | inhibitor | radiometric | – | 1 µM | remaining activity | 81%
O=C(Nc1cccnn1)N1CC(C/C=C/c2cncc(Oc3ccc(C(F)(F)F)cn3)n2)C1 | cell-free assay | – | competition with immobilised ligand | – | 1 µM | remaining binding | 100%
CC(C)(C)c1nc(-c2cccc(NS(=O)(=O)c3c(F)cccc3F)c2F)c(-c2ccnc(N)n2)s1 | enzyme activity | inhibitor | radiometric | – | 1 µM | remaining activity | 49%
COc1cccc2c(NCc3ccccc3)nc(-n3c(N)nc4ccccc43)nc12 | target engagement in cells | inhibitor | chemoproteomics | – | 20 mM | inhibition | 8.3%
